Screening data (PubChem BioAssay)
Hits are enriched below; roughly 2.5% of the tested compounds scored in any of these assays.
Tb hexokinase = blocks Trypanosoma brucei hexokinase 1 activity; inhibition, % at 10 µM; 220,000 compounds, 0.11% hits; recombinant TbHK1, G6PDH-coupled NADH A340;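 active = inhibition of 50% or more in the single-dose primary screen; inactive = inhibition below 50%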
HKDC1 inh = HKDC1 (human) hexokinase inhibition; Q2TB90; recombinant HKDC1, G6PDH/diaphorase resazurin coupled fluorescence; inhibition, % at 20 µM; 340,000 compounds, 0.16% hits; AID 493160;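 active = inhibition above about 35% when tested at 20 µM, limit read from the data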;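 also: plate controls were DMSO wells with enzyme for no effect and DMSO wells lacking enzyme for full effect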
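Incubation: 90 min at room temperature in dark / Material: recombinant HKDC1 (HK5) hexokinase enzyme, produced in-house / Quantity: enzyme 5 µg/mL final / Compound: one dose of 20 µM, 1% DMSO / Reagent: glucose and ATP substrates / Buffer or medium: Tris pH 8.0 buffer with MgCl2, Tween-20, BSA, BME / Technique: resorufin fluorescence at 613 nm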
PGE2 EP2 inh = EP2 receptor (human) inhibition; C6 glioma cells expressing human EP2, cAMP TR-FRET; cells stimulated with saturating PGE2; inhibition, % at 25 µM; 260,000 compounds, 0.52% hits; AID 1422;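 active = percent inhibition above 40 after rounding to a whole number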;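 also: rat C6 glioma host cells with rolipram phosphodiesterase inhibitor present; the protocol text gives 20 µM as final concentration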
Target sequence (P43116 whole entry, looked up): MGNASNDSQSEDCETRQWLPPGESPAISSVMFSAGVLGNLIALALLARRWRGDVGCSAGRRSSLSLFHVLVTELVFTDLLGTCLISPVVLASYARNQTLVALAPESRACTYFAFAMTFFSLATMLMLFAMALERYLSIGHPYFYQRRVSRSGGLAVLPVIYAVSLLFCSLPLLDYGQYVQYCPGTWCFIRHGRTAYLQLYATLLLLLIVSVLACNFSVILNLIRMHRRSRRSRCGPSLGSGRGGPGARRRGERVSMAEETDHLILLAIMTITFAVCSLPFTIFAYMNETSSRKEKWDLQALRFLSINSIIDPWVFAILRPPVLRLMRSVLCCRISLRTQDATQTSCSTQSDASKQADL
PfG6PD inh = PfG6PD (Plasmodium falciparum) enzyme inhibition | PfGluPho enzyme, NADPH resazurin-diaphorase fluorescence | inhibition, % at 20 µM | 350,000 compounds, 0.78% hits;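 active = inhibition reaching at least a set limit at 20 µM in the primary screen, cut at about 59% in these data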;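 also: 0% = DMSO wells with substrate and 100% = DMSO wells lacking glucose-6-phosphate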
EP2 modulator = EP2 receptor (human) modulation. P43116. EP2-expressing cells, cAMP HTRF FRET, PGE2 co-stimulation. induction, % at 25 µM. 260,000 compounds, 0.83% hits;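 active = compounds whose cAMP rise, as percent of the full-agonist control response, exceeds 60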;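 also: rat C6 glioma line stably carrying human EP2 under a CMV promoter; the protocol text gives 20 µM as final concentration; 100% = response of wells given 1 µM PGE2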
PHOSPHO1 inh = PHOSPHO1 (human) inhibition; AID 1565; Q8TCT1; inhibition, % at 13.3 µM; recombinant PHOSPHO1, absorbance phosphatase assay; 290,000 compounds, 1.1% hits; in the data active = inhibition above about 60%
Target sequence (Q8TCT1 whole entry, looked up): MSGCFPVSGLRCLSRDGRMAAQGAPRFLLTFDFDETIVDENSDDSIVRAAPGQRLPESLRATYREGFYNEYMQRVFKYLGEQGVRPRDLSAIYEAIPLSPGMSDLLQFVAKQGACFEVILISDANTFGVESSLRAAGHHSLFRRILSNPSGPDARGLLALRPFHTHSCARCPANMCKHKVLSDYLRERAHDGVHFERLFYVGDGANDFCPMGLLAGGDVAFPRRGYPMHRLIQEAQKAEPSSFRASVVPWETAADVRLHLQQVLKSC
Numbers without * were called inactive; · = no result shown; ! = not active in a repeat.

SMILES	Tb hexokinase	HKDC1 inh	PGE2 EP2 inh	PfG6PD inh	EP2 modulator	PHOSPHO1 inh
S=c1[nH]nc(-c2cc(-c3ccco3)[nH]n2)n1-c1ccccc1Cl	3.8	10.1	12.5	49.2	10.4	86.2*
CCCC(c1nnnn1CCOC)N(Cc1cc2cc(C)c(C)cc2[nH]c1=O)CC1CCCO1 (stereo not given)	-13.7	-5.1	·	-6.0	9.1	3.9
NNC(=O)c1snnc1-c1ccccc1	-5.8	-4.4	1.3	-4.5	7.3	22.6
CC1CCc2c(sc3ncnc(SCC(=O)Nc4ccc(F)cc4)c23)C1 (stereo not given)	·	·	14.5	·	1.0	·
S=C(NN=C1C2CC3CC(C2)CC1C3)Nc1ccccc1	5.2	-17.2	16.6	24.1	-26.1	92.1*
Nc1ccn(C2OC(COC(=O)C34CC5CC(CC(C5)C3)C4)C(O)C2O)c(=O)n1 (stereo not given)	·	-5.7	·	2.2	·	·
Cc1cccc2cc(C(c3nnnn3C3CCCC3)N3CCOCC3)c(=O)[nH]c12 (stereo not given)	-7.4	6.1	7.2	-20.9	-3.7	85.6*
COCCn1c(C)cc(C(=O)CSc2nc3ccccc3o2)c1C	5.2	-1.0	16.8	10.1	-12.5	97.8*
COc1ccc(OC)c(/C=C/c2ccc3cccc(O)c3n2)c1	·	·	·	·	·	1.1
COC(=O)c1sccc1NC(=O)c1ccccc1C(=O)O	·	-3.3	·	-16.2	·	·
COCCNC(=S)N(Cc1cc2cc(C)cc(C)c2[nH]c1=O)C1CCCC1	·	·	10.6	·	-1.2	·
COc1cccc(/C=c2\sc3nc(-c4cccs4)nn3c2=O)c1OC	-12.5	10.7	·	-15.5	-10.6	70.6*
O=C(O)c1cc(S(=O)(=O)N2CCOCC2)ccc1N1CCCCC1	-9.2	-2.1	3.8	-7.7	20.8	20.5
CCOC(=O)CSc1nc2cc(C(=O)OC)ccc2c(=O)n1CCN1CCOCC1	-18.3	1.2	5.3	-13.1	22.8	70.5*
Cc1ccc(-c2n[nH]c(=S)n2C)cc1	-2.0	-2.8	7.0	17.8	28.4	93.5*
N#Cc1c(N)sc2c1CCCCCC2	0.9	1.6	7.2	45.7	-2.4	79.5*
COc1ccc2cc(C)c3nnc(SCC(=O)NCc4cccs4)n3c2c1	·	·	11.6	·	1.3	·
COc1cccc(Nc2nc(NCC3CCCO3)c3ccccc3n2)c1 (stereo not given)	-0.8	-1.1	52.5*	21.6	-53.8	-13.1
Cc1nnc(Sc2cc(NCCCO)c([N+](=O)[O-])c3nonc23)s1	-11.9	21.7	13.2	77.5*	-47.4	47.7
O=C(CN(C1CC1)S(=O)(=O)c1ccc(S(=O)(=O)N2CCCCC2)cc1)Nc1ccccc1	·	·	2.3	·	-22.5	·
O=C(Nc1sc2c(c1C(=O)O)CCC2)c1ccco1	-27.2	8.1	6.5	13.8	-8.8	5.1
Cc1cc(OC2CCCCC2)nc(NCc2ccccc2)n1	-10.1	-3.7	6.8	-2.8	66.0*	23.6
COc1ccc(/C=C/C(=O)NC(=S)NNC(=O)Cc2cccs2)cc1	-20.2	-5.2	·	-17.0	8.7	95.7*
O=C(Nc1ccc(N2CCOCC2)c(Cl)c1)c1cc2ccccc2o1	-9.1	2.5	12.9	125.6*	-6.1	-11.6
CN(C)C(=O)c1ccc(-c2cc3onc(-c4ccccc4)c3c(=O)n2C)cc1	·	-2.8	·	-8.6	·	·
SMILES	Tb hexokinase	HKDC1 inh	PGE2 EP2 inh	PfG6PD inh	EP2 modulator	PHOSPHO1 inh
COC(=O)CSc1ccc(-c2nc3ccc(C)cc3[nH]2)cn1	-32.1	-3.0	59.1*	57.5	-22.2	27.1
c1ccc(-c2nc(Sc3ncnc4c3cnn4-c3ccccc3)n[nH]2)cc1	-7.2	·	·	·	-7.9	87.0*
COC(=O)Sc1nnc(-c2ccc(Br)cc2)o1	-12.2	·	45.2*	·	33.9	52.4
COc1cc(CN2C[C@@H]3CCCN3C[C@@H]2Cc2ccccc2)ccc1OCC(N)=O	·	·	6.8	·	-35.1	·
O=C(c1ccccc1)c1cc(Cl)ccc1N1C(=O)C=CC1=O	3.6	-3.6	32.8	111.5*	-64.9	57.8
COCCCN=C(c1ccco1)n1c(=S)nc(-c2ccco2)n(CCCOC)c1=S	-24.4	0.4	·	55.7	18.3	97.5*
CCCN(CCC)c1ccc(/C=N/NC(=O)CN2CCOCC2)cc1	-35.2	-2.9	0.9	10.3	-24.9	3.5
CCOc1ccccc1NC(=O)C1=C(C)NC(=O)NC1c1cccc(OC)c1OC (stereo not given)	6.0	-5.3	12.2	-2.9	-7.6	62.0*
Cc1ccc(NC(=O)Cn2nc(-c3cccs3)cc(N)c2=O)cc1F	·	·	8.6	·	-85.7	·
Cc1cccc2cc3cc(C(=O)O)sc3nc12	·	·	33.4	·	-74.2	·
c1ccc(Cc2nnc3sc(C4COc5ccccc5O4)nn23)cc1 (stereo not given)	7.7	-9.7	8.0	27.9	-8.8	-19.2
CC(C)C(NC(=O)COc1ccc2ccccc2c1)C(=O)N/N=C/C=C/c1ccccc1 (stereo not given)	-4.8	-13.1	6.0	7.6	-30.2	92.7*
Cc1ccccc1C(=O)N/N=C/c1ccc([N+](=O)[O-])s1	-6.0	10.1	17.4	35.1	-12.4	40.2
S=c1nc(-c2cc(Cl)ccc2Cl)[nH][nH]1	-0.7	-4.8	40.9*	19.0	57.9	43.7
CCOC(=O)c1c(-c2ccccc2)csc1NC(=O)COC	·	·	6.6	·	80.0*	·
COc1ccc(S(=O)(=O)C(C#N)c2nc3ccccc3nc2N2CCC(C)CC2)cc1 (stereo not given)	·	·	11.1	·	·	100.1*
S=c1[nH]nc(-c2ccccn2)n1/N=C/c1ccc(-c2ccccc2Br)o1	-12.1	10.4	25.6	8.2	25.5	61.6*
Oc1ccc(N=Cc2ccc(-c3cccs3)s2)cc1	-11.3	15.4	13.7	71.6*	-9.1	4.7
CCSc1nc(N2CCOCC2)c2c(c1C#N)CC(C)(C)N(C)C2	-16.5	-2.5	20.3	-2.6	25.3	21.4
Cc1ccc(Cn2c(SCC(C)C)nc3c2c(=O)[nH]c(=O)n3C)cc1	-3.9	-8.4	6.6	44.4	41.7	90.3*
C=C(C)Cn1c(SC/C=C/C)nc2c1c(=O)[nH]c(=O)n2C	·	·	5.3	·	24.4	·
CCN(CC)C(=O)c1sc2[nH]c(=S)n(-c3ccccc3)c(=O)c2c1C	-33.7	-10.0	9.8	30.6	60.7*	-58.7
Cc1cccn2c(=O)c3cc(C(=O)NC4CCCC4)c(=N)n(CCc4ccccc4)c3nc12	·	-9.5	·	9.3	·	46.2
COc1ccc(Cl)cc1NC(=O)CSc1nc2c(C)ccc(C)c2cc1C#N	·	·	10.4	·	26.0	·
